In PubChem BioAssay AID588422 (The Scripps Research Institute Molecular Screening Center, 2011):
Active and inactive are the calls of the source.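 Rule for the calls: active = IC50 at or below 1 µM; inactive = the rest.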

Molecular target: Protein-arginine deiminase type-4 (Homo sapiens) (UniProt Q9UM07)
Assay: recombinant human PAD4 inhibitors – biochemical, BAEE substrate, citrulline absorbance, 0-60 µM range, late-stage follow-up (AID 588422)
Conditions: recombinant PAD4, BAEE citrulline colorimetric absorbance
Outline: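 System – recombinant PAD4 · Amount – PAD4 enzyme at 0.2 µM · Reagent – BAEE substrate at 10 mM · Dosing – 7 doses up to 60 µM · Times – Enzyme–compound preincubation 15 min at 37 °C, then 15 min BAEE reaction · Detection – citrulline colour reaction, A540 · Control set – DMSO vehicle control · Replication – duplicates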

Chain of Protein-arginine deiminase type-4 (Homo sapiens) (Q9UM07 whole entry, looked up): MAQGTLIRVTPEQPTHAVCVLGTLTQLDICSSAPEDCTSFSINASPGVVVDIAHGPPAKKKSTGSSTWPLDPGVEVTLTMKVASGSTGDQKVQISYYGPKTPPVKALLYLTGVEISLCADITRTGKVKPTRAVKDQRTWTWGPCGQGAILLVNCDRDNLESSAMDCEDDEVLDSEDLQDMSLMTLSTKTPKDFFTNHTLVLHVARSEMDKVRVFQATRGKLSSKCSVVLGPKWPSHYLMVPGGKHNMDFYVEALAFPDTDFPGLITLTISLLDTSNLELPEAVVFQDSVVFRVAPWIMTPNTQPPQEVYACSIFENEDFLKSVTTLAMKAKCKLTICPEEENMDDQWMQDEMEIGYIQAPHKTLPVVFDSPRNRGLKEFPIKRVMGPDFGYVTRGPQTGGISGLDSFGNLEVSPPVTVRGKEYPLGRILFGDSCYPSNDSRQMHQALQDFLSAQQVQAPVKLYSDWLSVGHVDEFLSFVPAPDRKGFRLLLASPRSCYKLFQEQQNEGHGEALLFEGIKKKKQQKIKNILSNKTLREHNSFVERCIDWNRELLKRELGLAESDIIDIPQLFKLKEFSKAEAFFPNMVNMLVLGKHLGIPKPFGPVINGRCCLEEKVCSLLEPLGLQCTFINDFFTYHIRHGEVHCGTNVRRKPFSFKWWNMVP

For `COC(=O)c1cccc(-c2ccc3c(n2)C(=O)C(Br)=CC3=O)n1`, the IC50 was “inactive”.
